Where a SMILES comes first, the peptide text is derived from it. The star is where a group is joined. X1 = O=C(NCCCN*)c1ccc(-c2n[nH]c3ccccc23)cc1
Key:
[1] = molecular target: JNK1 (Homo sapiens, UniProt P45983); type: biochemical; conditions: for IC50: read-out: Kinase Inhibition IC50, JNK1 phosphorylation of ATF2, TR-FRET
[2] = system: NONcNZO10/LtJ mice; assay: Glucose tolerance test in type 2 diabetes mouse model; type: in vivo; conditions: 25 mg/kg i.p. daily, 26-week-old NONcNZO10/LtJ mice, 2 g/kg D-glucose i.p.
In short: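 Male 26-week-old NONcNZO10/LtJ mice, glucose intolerant, received test compound daily by i.p. injection alongside vehicle-treated controls. After a 16 h fast, mice were given D-glucose i.p. Blood was sampled at set time points and glucose read with a hand-held meter. Treated and vehicle groups were compared by two-way ANOVA using all measurements.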

[3] = molecular target: GST-JNK1 (UniProt P45983 1-427); assay: DELFIA
GST-JNK1, sequence (P45983 whole entry): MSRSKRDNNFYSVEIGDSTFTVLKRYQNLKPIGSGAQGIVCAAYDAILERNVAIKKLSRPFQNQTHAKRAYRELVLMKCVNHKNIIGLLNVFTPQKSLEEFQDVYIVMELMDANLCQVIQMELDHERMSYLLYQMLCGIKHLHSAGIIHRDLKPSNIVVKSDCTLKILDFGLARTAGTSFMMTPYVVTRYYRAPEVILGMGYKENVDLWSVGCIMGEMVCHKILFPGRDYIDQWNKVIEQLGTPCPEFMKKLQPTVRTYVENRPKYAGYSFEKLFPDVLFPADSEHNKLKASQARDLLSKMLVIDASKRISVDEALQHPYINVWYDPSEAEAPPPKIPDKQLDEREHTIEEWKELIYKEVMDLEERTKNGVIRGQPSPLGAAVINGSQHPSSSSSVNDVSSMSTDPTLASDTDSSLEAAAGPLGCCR

JNK1, sequence (P45983 whole entry): as above

improvement of kinase inhibition properties compared with 20 ([1]; 9 versus 20, Figure 1e)	IC50 [3] [µM]	Molecule	IC50 [1] [µM]	glucose tolerance / restoring normoglycemia [2]
		Ac-tdqsrpvqpflnlttprrprpprrrqrrkkrg-OH (Ac-TDQSRPVQPFLNLTTPRRPRPPRRRQRRKKRG-OH; also: lowercase letters in name, meaning not given here) [compound 11]	> 50	observed shortcoming
over 100 fold		CC(C)CC(NC(=O)C(CC(N)=O)NC(=O)C(CC(C)C)NC(=O)C(NC(=O)C(NC(=O)C1CCCN1C(=O)C(N)CCCNC(=N)N)C(C)O)C(C)O)C(=O)NCC(=O)NCC(=O)NCCCNC(=O)c1ccc(-c2n[nH]c3ccccc23)cc1 (centres unmarked) [compound 9] (H-RPTTLNLGG-X1; configuration not given here)	0.0007	
	4.5	Ac-RPTTLNL-OH [10 (Ac-RPTTLNL-OH)]		
